From ChEMBL document CHEMBL4017460, “A Tobramycin Vector Enhances Synergy and Efficacy of Efflux Pump Inhibitors against Multidrug-Resistant Gram-Negative Bacteria” (J Med Chem, 2017)
In brackets after ≈: the same amount, converted by molar mass. Activity calls are given as the source filed them. The calls are words filed in the database; no cut-off is given here.

Legend:
[1] = test system: Pseudomonas aeruginosa PAO1; assay: Inhibition of RND efflux pump in Pseudomonas aeruginosa PAO1 assessed as increase in tetracycline uptake measured at 1 min interval for 30 mins by fluorescence assay
Outline: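 Tetracycline uptake assay in P. aeruginosa PAO1: enhancement of tetracycline fluorescence as it enters cells, monitored with compound present at several concentrations.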

Pseudomonas aeruginosa [2] = assay: Inhibition of RND efflux pump in Pseudomonas aeruginosa isolate P262-101856 assessed as potentiation of minocycline-induced antibacterial activity by measuring fold reduction in minocycline MIC at 8 ug/ml after 18 to 24 hrs by microbroth dilution assay
Outline: (§1)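 Checkerboard broth microdilution: antibiotic 2-fold diluted along one axis, adjuvant 2-fold diluted along the other. Overnight culture standardized to 0.5 McFarland in saline, diluted 1:50 in MHB, added to wells, 37 °C for 18 h. MIC is the lowest concentration with no growth. FIC = MIC in combination / MIC alone; FICI = sum of the two FICs; FICI ≤0.5 is synergy.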

Pseudomonas aeruginosa [3] = assay: Reduction in flagellum-dependant motility in Pseudomonas aeruginosa PAO1 at sub MIC after 20 hrs in presence of minocycline by swimming motility test; type: functional
Pseudomonas aeruginosa [4] = assay: Inhibition of RND efflux pump in colistin-resistant Pseudomonas aeruginosa isolate 101243 assessed as potentiation of minocycline-induced antibacterial activity at 8 ug/ml after 18 to 24 hrs by checker board assay; outline: as §1
Pseudomonas aeruginosa [5] = assay: Inhibition of RND efflux pump in Pseudomonas aeruginosa isolate 100036 assessed as potentiation of minocycline-induced antibacterial activity at 8 ug/ml after 18 to 24 hrs by checker board assay
Outline: as §1, with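 “in MHB:” for “broth microdilution:”, “test agent” for “adjuvant”, “wells, incubated” for “wells,”, “FIC index” for “FICI”, “both FICs.” for “the two FICs; FICI ≤0.5 is synergy.”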

Enterobacter cloacae [6] = assay: Inhibition of RND efflux pump in Enterobacter cloacae isolate 117029 assessed as potentiation of minocycline-induced antibacterial activity at 8 ug/ml after 18 to 24 hrs by microbroth dilution assay
Outline: as §1, with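 “in MHB:” for “broth microdilution:”, “test agent” for “adjuvant”, “wells, incubated” for “wells,”, “FIC index” for “FICI”, “both FICs.” for “the two FICs; FICI ≤0.5 is synergy.”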

Pseudomonas aeruginosa [7] = assay: Inhibition of RND efflux pump in Pseudomonas aeruginosa isolate P262-101856 assessed as potentiation of minocycline-induced antibacterial activity by measuring minocycline MIC at 8 ug/ml after 18 to 24 hrs by microbroth dilution assay (reference value: 128 to 256 ug/ml)
Outline: (§2)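 Absolute minocycline MIC taken from checkerboard broth dilution with a fixed 8 μg/mL adjuvant. Inoculum was a 0.5 McFarland saline suspension diluted 1:50 in MHB, incubated 37 °C for 18 h. MIC is the lowest concentration with no growth.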

Enterobacter cloacae [8] = assay: Inhibition of RND efflux pump in Enterobacter cloacae isolate 117029 assessed as potentiation of minocycline-induced antibacterial activity by measuring minocycline MIC at 8 ug/ml after 18 to 24 hrs by microbroth dilution assay (reference value: 128 to 256 ug/ml); outline: as §2
Pseudomonas aeruginosa [9] = assay: Inhibition of RND efflux pump in Pseudomonas aeruginosa isolate 100036 assessed as potentiation of minocycline-induced antibacterial activity by measuring minocycline MIC at 8 ug/ml after 18 to 24 hrs by microbroth dilution assay (reference value: 64 ug/ml); outline: as §1
Klebsiella pneumoniae [10] = assay: Antibacterial activity against Klebsiella pneumoniae isolate 116381 after 18 to 24 hrs by microbroth dilution assay; type: functional
Outline: as §1, with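 “in MHB:” for “broth microdilution:”, “test agent” for “adjuvant”, “wells, incubated” for “wells,”, “FIC index” for “FICI”, “both FICs.” for “the two FICs; FICI ≤0.5 is synergy.”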

[11] = test system: Pseudomonas aeruginosa PAO1; assay: Inhibition of RND efflux pump in Pseudomonas aeruginosa PAO1 assessed as potentiation of minocycline-induced antibacterial activity by measuring minocycline MIC at 8 ug/ml after 18 to 24 hrs by microbroth dilution assay (reference value: 8 ug/ml); outline: as §2
Pseudomonas aeruginosa [12] = assay: Antibacterial activity against Pseudomonas aeruginosa isolate P264-104354 after 18 to 24 hrs by microbroth dilution assay; type: functional
Outline: as §1, with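 “in MHB:” for “broth microdilution:”, “test agent” for “adjuvant”, “wells, incubated” for “wells,”, “FIC index” for “FICI”, “both FICs.” for “the two FICs; FICI ≤0.5 is synergy.”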

Klebsiella pneumoniae [13] = assay: Inhibition of RND efflux pump in Klebsiella pneumoniae isolate 116381 assessed as potentiation of minocycline-induced antibacterial activity at 8 ug/ml after 18 to 24 hrs by microbroth dilution assay
Outline: as §1, with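 “in MHB:” for “broth microdilution:”, “test agent” for “adjuvant”, “wells, incubated” for “wells,”, “FIC index” for “FICI”, “both FICs.” for “the two FICs; FICI ≤0.5 is synergy.”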

[14] = test system: Pseudomonas aeruginosa PAO1; assay: Inhibition of RND efflux pump in Pseudomonas aeruginosa PAO1 assessed as potentiation of tobramycin-induced antibacterial activity after 18 to 24 hrs by checker board assay
Outline: as §1, with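 “in MHB:” for “broth microdilution:”, “test agent” for “adjuvant”, “wells, incubated” for “wells,”, “FIC index” for “FICI”, “both FICs.” for “the two FICs; FICI ≤0.5 is synergy.”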

Pseudomonas aeruginosa [15] = assay: Antibacterial activity against Pseudomonas aeruginosa isolate 101885 after 18 to 24 hrs by microbroth dilution assay; type: functional; outline: as §1
[16] = test system: Pseudomonas aeruginosa PAO1; assay: Inhibition of RND efflux pump in Pseudomonas aeruginosa PAO1 assessed as potentiation of novobiocin-induced antibacterial activity […] by microbroth dilution assay
Pseudomonas aeruginosa [17] = assay: Antibacterial activity against Pseudomonas aeruginosa isolate P262-101856 after 18 to 24 hrs by microbroth dilution assay; type: functional; outline: as §1
[18] = test system: Pseudomonas aeruginosa PAO1; assay: Inhibition of RND efflux pump in Pseudomonas aeruginosa PAO1 assessed as potentiation of vancomycin-induced antibacterial activity […] by microbroth dilution assay
Pseudomonas aeruginosa [19] = assay: Potentiation of rifampicin-induced antibacterial activity against Pseudomonas aeruginosa PAO1 […] by microbroth dilution assay; type: functional
Pseudomonas aeruginosa [20] = assay: Potentiation of minocycline-induced antibacterial activity against mexAB-oprM deficient Pseudomonas aeruginosa PAO200 after 18 to 24 hrs by microbroth dilution assay; type: functional
Pseudomonas aeruginosa [21] = assay: Inhibition of RND efflux pump in Pseudomonas aeruginosa isolate P262-104354 assessed as potentiation of minocycline-induced antibacterial activity by measuring fold reduction in minocycline MIC at 0.25 times antibacterial MIC after 18 to 24 hrs by microbroth dilution assay; outline: as §1
Pseudomonas aeruginosa [22] = assay: Antibacterial activity against Pseudomonas aeruginosa isolate 100036 after 18 to 24 hrs by microbroth dilution assay; type: functional
Outline: as §1, with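 “in MHB:” for “broth microdilution:”, “test agent” for “adjuvant”, “wells, incubated” for “wells,”, “FIC index” for “FICI”, “both FICs.” for “the two FICs; FICI ≤0.5 is synergy.”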

Pseudomonas aeruginosa [23] = assay: Inhibition of RND efflux pump in Pseudomonas aeruginosa isolate P262-104354 assessed as potentiation of minocycline-induced antibacterial activity by measuring fold reduction in minocycline MIC at 8 ug/ml after 18 to 24 hrs by microbroth dilution assay; outline: as §1
Pseudomonas aeruginosa [24] = assay: Inhibition of RND efflux pump in Pseudomonas aeruginosa isolate 101885 assessed as potentiation of minocycline-induced antibacterial activity at 8 ug/ml after 18 to 24 hrs by checker board assay
Outline: as §1, with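 “in MHB:” for “broth microdilution:”, “test agent” for “adjuvant”, “wells, incubated” for “wells,”, “FIC index” for “FICI”, “both FICs.” for “the two FICs; FICI ≤0.5 is synergy.”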

Klebsiella pneumoniae [25] = assay: Inhibition of RND efflux pump in Klebsiella pneumoniae isolate 116381 assessed as potentiation of minocycline-induced antibacterial activity by measuring fold reduction in minocycline MIC at 8 ug/ml after 18 to 24 hrs by microbroth dilution assay; outline: as §2
Pseudomonas aeruginosa [26] = assay: Inhibition of RND efflux pump in colistin-resistant Pseudomonas aeruginosa isolate 101243 assessed as potentiation of minocycline-induced antibacterial activity by measuring fold reduction in minocycline MIC at 8 ug/ml after 18 to 24 hrs by microbroth dilution assay; outline: as §1
Pseudomonas aeruginosa [27] = assay: Inhibition of RND efflux pump in Pseudomonas aeruginosa isolate P259-96918 assessed as potentiation of minocycline-induced antibacterial activity by measuring fold reduction in minocycline MIC at 8 ug/ml after 18 to 24 hrs by microbroth dilution assay; outline: as §1
[28] = test system: Pseudomonas aeruginosa PAO1; assay: Inhibition of RND efflux pump in Pseudomonas aeruginosa PAO1 assessed as potentiation of chloramphenicol-induced antibacterial activity […] by microbroth dilution assay
Pseudomonas aeruginosa [29] = assay: Antibacterial activity against colistin-resistant Pseudomonas aeruginosa isolate 101243 after 18 to 24 hrs by microbroth dilution assay; type: functional; outline: as §1

Row | SMILES | inhibition [1] | fold change (FC) (Pseudomonas aeruginosa [2]) | Activity (Pseudomonas aeruginosa [3]) | fractional inhibitory concentration index (FICI) (Pseudomonas aeruginosa [4]) | fractional inhibitory concentration index (FICI) (Pseudomonas aeruginosa [5]) | fractional inhibitory concentration index (FICI) (Enterobacter cloacae [6]) | MIC (Pseudomonas aeruginosa [7]) | MIC (Enterobacter cloacae [8]) | MIC (Pseudomonas aeruginosa [9]) | MIC (Klebsiella pneumoniae [10]) | MIC [11] | MIC (Pseudomonas aeruginosa [12]) | fractional inhibitory concentration index (FICI) (Klebsiella pneumoniae [13]) | fractional inhibitory concentration index (FICI) [14] | MIC (Pseudomonas aeruginosa [15]) | fractional inhibitory concentration index (FICI) [16] | MIC (Pseudomonas aeruginosa [17]) | fractional inhibitory concentration index (FICI) [18] | fractional inhibitory concentration index (FICI) (Pseudomonas aeruginosa [19]) | Activity (Pseudomonas aeruginosa [20]) | further results
1 | Cl.Cl.Cl.Cl.Cl.Cl.Cl.NC[C@H]1O[C@H](O[C@H]2[C@H](OCCCCCCCCCCCCN3CCN(Cc4cccc5ccccc45)CC3)[C@@H](O[C@H]3O[C@H](CO)[C@@H](O)[C@H](N)[C@H]3O)[C@H](N)C[C@@H]2N)[C@H](N)C[C@@H]1O | Dose-dependent effect | 8 to 256 | Active | 0.28 | 0.02 | 0.03 to 0.16 | 4 µg/mL | 8 µg/mL | 0.5 µg/mL | > 32 µg/mL | 0.5 µg/mL | 128 µg/mL | 0.13 to 0.38 | > 1.5 | 256 µg/mL | < 0.1 | 64 µg/mL | < 0.15 | <0.05 | inactive | fold change (FC) (Pseudomonas aeruginosa [21]): 8 to 256; MIC (Pseudomonas aeruginosa [22]): 256 µg/mL; fold change (FC) (Pseudomonas aeruginosa [23]): 8 to 256; fractional inhibitory concentration index (FICI) (Pseudomonas aeruginosa [24]): 0.05; fold change (FC) (Klebsiella pneumoniae [25]): 4 to 256; fold change (FC) (Pseudomonas aeruginosa [26]): 8 to 256; fold change (FC) (Pseudomonas aeruginosa [27]): 8 to 256; fractional inhibitory concentration index (FICI) [28]: < 0.1; MIC (Pseudomonas aeruginosa [29]): 64 µg/mL
2 | Cl.Cl.Cl.Cl.Cl.Cl.NC[C@H]1O[C@H](O[C@H]2[C@H](OCCCCCCCCCCCCN3CC[C@@H](c4ccc(F)cc4)[C@H](COc4ccc5c(c4)OCO5)C3)[C@@H](O[C@H]3O[C@H](CO)[C@@H](O)[C@H](N)[C@H]3O)[C@H](N)C[C@@H]2N)[C@H](N)C[C@@H]1O | Dose-dependent effect | 8 to 256 | Active | 0.38 | 0.05 | 0.02 to 0.14 | 1 µg/mL | 4 µg/mL | < 0.25 µg/mL | > 32 µg/mL | 0.25 µg/mL | 64 µg/mL | 0.25 to 0.38 | > 1.5 | 32 µg/mL | < 0.1 | 32 µg/mL | < 0.15 | <0.05 | inactive | fold change (FC) (Pseudomonas aeruginosa [21]): 8 to 256; MIC (Pseudomonas aeruginosa [22]): 64 µg/mL; fold change (FC) (Pseudomonas aeruginosa [23]): 8 to 256; fractional inhibitory concentration index (FICI) (Pseudomonas aeruginosa [24]): 0.13; fold change (FC) (Klebsiella pneumoniae [25]): 4 to 256; fold change (FC) (Pseudomonas aeruginosa [26]): 8 to 256; fold change (FC) (Pseudomonas aeruginosa [27]): 8 to 256; fractional inhibitory concentration index (FICI) [28]: < 0.1; MIC (Pseudomonas aeruginosa [29]): 32 µg/mL
3 | NC[C@H]1C[C@H](C(=O)N[C@H](CCc2ccccc2)C(=O)Nc2ccc3ccccc3c2)N(CCCCCCCCCCCCO[C@@H]2[C@@H](O[C@H]3O[C@H](CO)[C@@H](O)[C@H](N)[C@H]3O)[C@H](N)C[C@H](N)[C@H]2O[C@H]2O[C@H](CN)[C@@H](O)C[C@H]2N)C1 | Dose-dependent effect | 8 to 256 | Active | 0.19 | 0.06 | 0.13 | < 1 µg/mL | 1 µg/mL | < 0.25 µg/mL | > 32 µg/mL | 0.12 µg/mL | 8 µg/mL (≈ 7.52 µM) | 0.03 to 0.16 | > 1.5 | 16 µg/mL (≈ 15 µM) | < 0.1 | 32 µg/mL (≈ 30.1 µM) | < 0.15 | <0.05 | inactive | fold change (FC) (Pseudomonas aeruginosa [21]): 8 to 256; MIC (Pseudomonas aeruginosa [22]): 32 µg/mL (≈ 30.1 µM); fold change (FC) (Pseudomonas aeruginosa [23]): 8 to 256; fractional inhibitory concentration index (FICI) (Pseudomonas aeruginosa [24]): 0.13; fold change (FC) (Klebsiella pneumoniae [25]): 4 to 256; fold change (FC) (Pseudomonas aeruginosa [26]): 8 to 256; fold change (FC) (Pseudomonas aeruginosa [27]): 8 to 256; fractional inhibitory concentration index (FICI) [28]: < 0.1; MIC (Pseudomonas aeruginosa [29]): 16 µg/mL (≈ 15 µM)
